This is an account of results in ChEMBL document CHEMBL1144203, “Synthesis and antiviral evaluation of acyclic azanucleosides developed from sulfanilamide as a lead structure” (Bioorg Med Chem, 2008).

In one data set the test system is MDCK. The data set can be described thus: Cytotoxicity against MDCK cells assessed as decrease in cell viability upto 100 uM by MTS assay. The note with it: dog. The class given is cell-based, Canis lupus familiaris. In general terms: Tetrazolium assays rely on reduction of a dye to a coloured formazan, in cell work by metabolically active cells.
Data set [1] in a line: Cytotoxicity against CRFK cells assessed as decrease in cell viability upto 100 uM by MTS assay. Type of data set: cell-based, Felis catus. The note with it: cat.
A further data set has as its system HEL. The data set can be described thus: Cytotoxicity against HEL cells assessed as decrease in cell viability upto 100 uM by MTS assay. The note with it: human. The class given is cell-based.
The test system of the next data set is HeLa. Put plainly: Cytotoxicity against human HeLa cells assessed as decrease in cell viability upto 100 uM by MTS assay. The class given is functional, cell-based. The gist of the method: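 Uninfected HeLa host cells were tested up to 100 μM. CC50 is the concentration causing a 50% drop in cell viability by colorimetric formazan-based MTS assay. Alternatively, MCC is the minimal concentration giving microscopically detectable alteration of normal cell morphology.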

Another data set deals with Human respirovirus 3. The data set can be described thus: Antiviral activity against Parainfluenza 3 virus infected in Vero cells assessed as inhibition of virus-induced cytopathic effect at 100 uM by MTS assay. The class given is functional, organism-based. The gist of the method:
(§1)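 Vero cell monolayers were infected with the virus in cell-based CPE assays. EC50 is the concentration giving 50% inhibition of virus-induced cytopathic effect, scored visually or by MTS formazan colorimetric cell-viability read-out. The highest concentration tested was 100 μM for most compounds and lower for a few.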
For orientation: Cytopathic effects are the visible damage that an infection or toxin causes in cultured cells.

The subject of data set [2] is Mammalian orthoreovirus 1. The data set can be described thus: Antiviral activity against Reovirus1 infected in Vero cells assessed as inhibition of virus-induced cytopathic effect at 100 uM by MTS assay. Type of data set: functional, organism-based. The method in brief: as §1
For a further data set, the system named is Sindbis virus. The data set can be described thus: Antiviral activity against Sindbis virus infected in Vero cells assessed as inhibition of virus-induced cytopathic effect at 100 uM by MTS assay. The class given is functional, organism-based. The method in brief:
as §1

The test system of the next data set is Feline coronavirus. The data set can be described thus: Antiviral activity against feline coronavirus infected in CRFK cells assessed as inhibition of virus-induced cytopathic effect at 100 uM by MTS assay. The class given is functional, organism-based.
For another data set, the system named is Felid alphaherpesvirus 1. Put plainly: Antiviral activity against feline herpes virus infected in CRFK cells assessed as inhibition of virus-induced cytopathic effect at 100 uM by MTS assay. The class given is functional, organism-based.
The subject of the next data set is Human alphaherpesvirus 1. The data set can be described thus: Antiviral activity against HSV1 virus infected in HEL cells assessed as inhibition of virus-induced cytopathic effect at 100 uM by MTS assay. Type of data set: functional, organism-based.
A further data set deals with Human alphaherpesvirus 2. The data set can be described thus: Antiviral activity against HSV2 virus infected in HEL cells assessed as inhibition of virus-induced cytopathic effect at 100 uM by MTS assay. Type of data set: functional, organism-based.
The subject of data set [3] is Coxsackievirus B4. The data set can be described thus: Antiviral activity against Coxsackievirus B4 infected in HeLa cells assessed as inhibition of virus-induced cytopathic effect at 100 uM by MTS assay. The class given is functional, organism-based. The method in brief: (§2)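 HeLa cells were infected with the virus, and compounds were tested up to 100 μM. EC50 is the concentration that halves virus-induced cytopathic effect, read by visual CPE scoring or by MTS formazan colorimetric viability measurement.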

The test system of data set [4] is Respiratory syncytial virus. Put plainly: Antiviral activity against respiratory syncytial virus infected in HeLa cells assessed as inhibition of virus-induced cytopathic effect at 100 uM by MTS assay. Type of data set: functional, organism-based. The method in brief:
as §2

The test system of data set [5] is Coxsackievirus B4. Put plainly: Antiviral activity against Coxsackievirus B4 infected in Vero cells assessed as inhibition of virus-induced cytopathic effect at 100 uM by MTS assay. Type of data set: functional, organism-based. The method in brief: as §1
The next data set concerns Punta Toro virus. Put plainly: Antiviral activity against Punta Toro virus infected in Vero cells assessed as inhibition of virus-induced cytopathic effect at 100 uM by MTS assay. Type of data set: functional, organism-based. The method in brief:
as §1

Structures are written as SMILES. Activity calls are given as the source filed them. The rule behind the calls is not given here.

For the molecule `CC(C)(C)C(=O)OCCN(Cn1ccc(=O)[nH]c1=O)S(=O)(=O)c1cccc([N+](=O)[O-])c1`, the Activity entry (in the data set on MDCK; in [1]; in the data set on HEL) was “Not Active” throughout. Further, the result (in the data set with HeLa; in the data set with Human respirovirus 3; in data set [2]; in the data set with Sindbis virus; in the data set on Feline coronavirus; in the data set with Felid alphaherpesvirus 1) was inactive. Also, the outcome (in the data set with Human alphaherpesvirus 1; with Human alphaherpesvirus 2; in the data set with Coxsackievirus B4 [3]; in [4]; in the data set on Coxsackievirus B4 [5]; in the data set with Punta Toro virus) was inactive.

With `Cc1cn(CN(CCO)S(=O)(=O)c2ccccc2N)c(=O)[nH]c1=O`, the Activity result (in the data set on MDCK; in data set [1]; in the data set with HEL) was “Not Active” each time. Moreover, the result (in the data set on HeLa; with Human respirovirus 3; in data set [2]; in the data set with Sindbis virus; with Feline coronavirus; with Felid alphaherpesvirus 1) was inactive. The outcome (with Human alphaherpesvirus 1; in the data set on Human alphaherpesvirus 2; in the data set on Coxsackievirus B4 [3]; in [4]; with Coxsackievirus B4 [5]; with Punta Toro virus) was inactive.

With `Cc1cn(CN(CCOC(=O)C(C)(C)C)S(=O)(=O)c2ccccc2N)c(=O)[nH]c1=O`, the Activity result (with MDCK; in data set [1]; in the data set on HEL) was “Not Active” each time. Further, the result (in the data set with HeLa; in the data set on Human respirovirus 3; in data set [2]; with Sindbis virus; in the data set on Feline coronavirus; with Felid alphaherpesvirus 1) was inactive. For the same molecule, the outcome (in the data set on Human alphaherpesvirus 1; in the data set on Human alphaherpesvirus 2; in the data set with Coxsackievirus B4 [3]; in data set [4]; with Coxsackievirus B4 [5]; with Punta Toro virus) was inactive.

As to `Cc1cn(CN(CCO)S(=O)(=O)c2cccc(N)c2)c(=O)[nH]c1=O`, the Activity result (in the data set on MDCK; in data set [1]; with HEL) was “Not Active” throughout. The outcome (with HeLa; with Human respirovirus 3; in data set [2]; in the data set with Sindbis virus; in the data set on Feline coronavirus; in the data set with Felid alphaherpesvirus 1) was inactive. For the same molecule, the result (with Human alphaherpesvirus 1; in the data set with Human alphaherpesvirus 2; in the data set on Coxsackievirus B4 [3]; in [4]; in the data set with Coxsackievirus B4 [5]; in the data set with Punta Toro virus) was inactive.

With `Cc1cn(CN(CCOC(=O)C(C)(C)C)S(=O)(=O)c2ccc(N)cc2)c(=O)[nH]c1=O`, the Activity result (in the data set with MDCK; in data set [1]; in the data set with HEL) was “Not Active” throughout. Besides, the result (in the data set with HeLa; in the data set with Human respirovirus 3; in [2]; in the data set on Sindbis virus; with Feline coronavirus; with Felid alphaherpesvirus 1) was inactive. The result (with Human alphaherpesvirus 1; in the data set with Human alphaherpesvirus 2; with Coxsackievirus B4 [3]; in data set [4]; with Coxsackievirus B4 [5]; in the data set on Punta Toro virus) was inactive.

`CC(C)(C)C(=O)OCCN(Cn1cc(F)c(=O)[nH]c1=O)S(=O)(=O)c1ccc(N)cc1`: the Activity result (in the data set on MDCK; in data set [1]; with HEL) was “Not Active” each time. Moreover, the outcome (with HeLa; with Human respirovirus 3; in data set [2]; with Sindbis virus; with Feline coronavirus; with Felid alphaherpesvirus 1) was inactive. Also, the outcome (with Human alphaherpesvirus 1; in the data set with Human alphaherpesvirus 2; with Coxsackievirus B4 [3]; in [4]; in the data set with Coxsackievirus B4 [5]; in the data set on Punta Toro virus) was inactive.

As for `CC(C)(C)C(=O)OCCN(Cn1cc(F)c(=O)[nH]c1=O)S(=O)(=O)c1cccc(N)c1`, the Activity result (in the data set on MDCK; in [1]; in the data set with HEL) was “Not Active” throughout. The outcome (in the data set with HeLa; in the data set with Human respirovirus 3; in data set [2]; with Sindbis virus; in the data set on Feline coronavirus; in the data set with Felid alphaherpesvirus 1) was inactive. Moreover, the result (in the data set with Human alphaherpesvirus 1; in the data set on Human alphaherpesvirus 2; in the data set with Coxsackievirus B4 [3]; in [4]; in the data set with Coxsackievirus B4 [5]; in the data set on Punta Toro virus) was inactive.

Consider `Cc1cn(CN(CCO)S(=O)(=O)c2ccc(N)cc2)c(=O)[nH]c1=O`, for which the Activity result (in the data set on MDCK; in data set [1]; in the data set on HEL) was “Not Active” each time. Besides, the outcome (in the data set with HeLa; in the data set on Human respirovirus 3; in data set [2]; with Sindbis virus; in the data set on Feline coronavirus; in the data set with Felid alphaherpesvirus 1) was inactive. The result (in the data set with Human alphaherpesvirus 1; in the data set with Human alphaherpesvirus 2; in the data set with Coxsackievirus B4 [3]; in data set [4]; in the data set on Coxsackievirus B4 [5]; in the data set on Punta Toro virus) was inactive.

On to `CC(C)(C)C(=O)OCCN(Cn1ccc(=O)[nH]c1=O)S(=O)(=O)c1ccc(N)cc1`, for which the Activity result (in the data set on MDCK; in [1]; in the data set on HEL) was “Not Active” throughout. Further, the result (with HeLa; in the data set on Human respirovirus 3; in [2]; in the data set with Sindbis virus; in the data set on Feline coronavirus; in the data set with Felid alphaherpesvirus 1) was inactive. Moreover, the result (in the data set on Human alphaherpesvirus 1; in the data set on Human alphaherpesvirus 2; in the data set with Coxsackievirus B4 [3]; in [4]; in the data set with Coxsackievirus B4 [5]; in the data set with Punta Toro virus) was inactive.

In the case of `CC(C)(C)C(=O)OCCN(Cn1ccc(=O)[nH]c1=O)S(=O)(=O)c1ccccc1[N+](=O)[O-]`, the Activity entry (with MDCK; in data set [1]; in the data set on HEL) was “Not Active” throughout. The outcome (in the data set with HeLa; in the data set with Human respirovirus 3; in data set [2]; with Sindbis virus; with Feline coronavirus; with Felid alphaherpesvirus 1) was inactive. Besides, the result (in the data set on Human alphaherpesvirus 1; in the data set with Human alphaherpesvirus 2; in the data set on Coxsackievirus B4 [3]; in [4]; in the data set with Coxsackievirus B4 [5]; in the data set on Punta Toro virus) was inactive.
